# Reference: ChEMBL document CHEMBL4038269, “Design, synthesis and evaluation of novel feruloyl-donepezil hybrids as potential multitarget drugs for the treatment of Alzheimer's disease” (Eur J Med Chem, 2017)
# The source made the active and inactive calls.
# What was measured:
# [1] = Antioxidant activity assessed as DPPH radical scavenging activity measured after 30 mins; assay type: functional
# Procedure, shortened: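 DPPH scavenging: compound at 12.5, 25, 50 and 100 µM in ethanol (4 mL) mixed with 1 mL of 0.5 mM DPPH in ethanol. Shaken 30 min at room temperature, absorbance read at 517 nm. % inhibition = (A control − A sample)/A control × 100. Run in triplicate; EC50 obtained by linear regression of mean values.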
# Acetylcholinesterase = Acetylcholinesterase (Electrophorus electricus, UniProt O42275); assay: Inhibition of Electrophorus electricus AChE using acetylthiocholine iodide as substrate pretreated for 10 mins followed by substrate addition measured at 12 secs interval for 5 mins by Ellman's method
# Acetylcholinesterase, sequence (O42275 whole entry): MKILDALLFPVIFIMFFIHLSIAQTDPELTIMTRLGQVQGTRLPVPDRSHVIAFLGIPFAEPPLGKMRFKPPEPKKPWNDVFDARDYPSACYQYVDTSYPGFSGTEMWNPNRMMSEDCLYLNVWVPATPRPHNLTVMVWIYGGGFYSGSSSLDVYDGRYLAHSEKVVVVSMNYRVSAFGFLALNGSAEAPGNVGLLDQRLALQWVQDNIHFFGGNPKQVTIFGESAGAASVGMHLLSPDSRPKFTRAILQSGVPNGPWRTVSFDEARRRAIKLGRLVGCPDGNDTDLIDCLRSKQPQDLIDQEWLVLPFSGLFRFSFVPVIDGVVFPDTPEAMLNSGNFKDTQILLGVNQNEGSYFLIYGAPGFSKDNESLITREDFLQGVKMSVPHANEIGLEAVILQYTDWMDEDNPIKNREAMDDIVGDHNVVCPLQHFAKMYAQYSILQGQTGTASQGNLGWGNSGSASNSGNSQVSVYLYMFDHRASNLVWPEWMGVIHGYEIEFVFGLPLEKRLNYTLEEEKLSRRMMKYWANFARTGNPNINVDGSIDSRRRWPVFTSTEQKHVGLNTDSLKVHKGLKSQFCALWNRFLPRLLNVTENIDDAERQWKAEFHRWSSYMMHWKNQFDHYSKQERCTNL
# SH-SY5Y [2] = assay: Antioxidant activity in human SH-SY5Y cells assessed as reduction in H2O2-induced reactive oxygen species formation measured after 24 hrs by DCFH-DA probe based fluorescence assay; assay type: functional, cell-based
# Cholinesterase = Cholinesterase (Equus caballus, UniProt P81908); assay: Inhibition of equine serum BuChE using butyrylthiocholine iodide as substrate pretreated for 10 mins followed by substrate addition measured at 12 secs interval for 5 mins by Ellman's method
# Cholinesterase, sequence (P81908 whole entry): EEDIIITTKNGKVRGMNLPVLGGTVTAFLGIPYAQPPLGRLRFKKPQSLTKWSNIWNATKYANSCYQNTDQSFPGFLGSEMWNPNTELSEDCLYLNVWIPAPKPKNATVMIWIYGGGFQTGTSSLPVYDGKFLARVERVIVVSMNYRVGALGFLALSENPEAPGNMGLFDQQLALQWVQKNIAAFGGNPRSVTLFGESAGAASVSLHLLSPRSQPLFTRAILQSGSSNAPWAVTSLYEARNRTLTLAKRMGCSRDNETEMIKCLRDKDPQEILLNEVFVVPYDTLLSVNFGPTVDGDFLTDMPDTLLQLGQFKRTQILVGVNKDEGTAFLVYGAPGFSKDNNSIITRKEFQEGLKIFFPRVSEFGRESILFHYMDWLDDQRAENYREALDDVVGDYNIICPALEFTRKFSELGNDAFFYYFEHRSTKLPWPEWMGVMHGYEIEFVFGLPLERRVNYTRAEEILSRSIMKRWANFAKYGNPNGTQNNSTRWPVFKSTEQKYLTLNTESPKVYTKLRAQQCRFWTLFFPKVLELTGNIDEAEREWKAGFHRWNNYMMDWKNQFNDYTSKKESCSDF
# Procedure, shortened: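 Ellman assay in 0.1 M sodium phosphate pH 7.4, enzyme 0.5 U/mL, DTNB 10 mM; concentration series preincubated 10 min before butyrylthiocholine iodide ([…]); A412 over 5 min at 12 s intervals. IC50 from fitted concentration-response curves, geometric mean of independent experiments, each in triplicate; DMSO ≤0.2% final.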
# SH-SY5Y [3] = assay: Pro-oxidant activity in human SH-SY5Y cells assessed as increase in H2O2-induced reactive oxygen species formation at 20 to 40 uM pretreated for 24 hrs followed by H2O2 addition by DCFH-DA probe based fluorescence assay; assay type: ADME, cell-based
# Mus musculus [4] = assay: Anti-inflammatory activity in Swiss mouse assessed as reduction in carrageenan-induced paw edema at 100 umol/kg, po pretreated for 1 hr followed by carrageenan challenge after 3 hrs by plethysmometer; assay type: functional, organism-based
# Procedure, shortened: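 Adult male Swiss mice (22-28 g), fasted overnight, given vehicle (DMSO 2% in sterile saline) or 100 µmol/kg orally 1 h before intraplantar carrageenan. Methods give 400 µg/20 µl and n=10 per group; figure legend gives 100 µg/paw and n=8. Right hind paw volume read by plethysmometer at 1, 3 and 5 h. Reported as change in µL from basal volume, mean ± SEM.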
# Mus musculus [5] = assay: Anti-inflammatory activity in Swiss mouse model of LPS-induced peritonitis assessed as inhibition of leukocyte migration at 100 umol/kg, po pretreated for 30 mins followed by LPS challenge measured after 4 hrs by Neubauer chamber method; assay type: functional, organism-based
# Procedure, shortened: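 Adult male Swiss mice (22-28 g), n=8 per group, dosed orally with 100 µmol/kg or vehicle (saline + DMSO 2%). 30 min later E. coli 026:B6 LPS, 100 µg/kg i.p. in sterile saline. Killed at 4 h by halothane overdose. Peritoneum lavaged with 10 ml PBS containing 0.5% sodium citrate. Total leukocytes counted in a Neubauer chamber, expressed as cells per cavity, mean ± SEM.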
# [6] = Metal chelating activity assessed as compound-Fe3+ complex formation at 75 uM after 30 mins by UV-Vis spectrophotometric method; assay type: functional
# Procedure, shortened: (§1)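 UV-Vis spectra in ethanol of compound at 75 µM alone or after 30 min incubation with CuSO4, FeSO4, FeCl3 or ZnCl2 (150 µM). Absorption maxima recorded.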
# Mus musculus [7] = assay: Antinociceptive activity in carrageenan-induced Swiss mouse model of mechanical hyperalgesia at 100 umol/kg, po pretreated for 1 hr followed by carrageenan challenge measured at 3 hrs post dose by Von Frey filament assay; assay type: functional, organism-based
# Procedure, shortened: (§2)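 Male Swiss mice (n=8) dosed orally with 100 µmol/kg or vehicle 1 h before intraplantar carrageenan (100 µg/paw). Mechanical threshold measured by up-and-down Von Frey method after 60 min acclimation on a wire screen. Started at 0.4 g filament, ≥6 trials at 10 s intervals, about 4 s per application. Reported as mean threshold in grams ± SEM.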
# Mus musculus [8] = assay: In vivo inhibition of COX-1 activity in carrageenan-induced Swiss mouse serum at 100 umol/kg, po pretreated for 1 hr followed by carrageenan challenge after 3 hrs by ELISA relative to control; assay type: functional
# Procedure, shortened: (§3)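 Male Swiss mice given oral drug (100 µmol/kg) or vehicle 1 h before intraplantar carrageenan (legend: 400 µg/paw). At 3 h, animals anaesthetised with chloral hydrate and cardiac blood taken. Serum separated (1500 rpm, 20 min) and frozen at -70 °C. COX-1, COX-2 and 5-LOX measured by specific sandwich ELISA at 450 nm. Expressed as % enzymatic activity, mean ± SEM, n=8.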
# Mus musculus [9] = assay: Neurotoxicity in Swiss mouse assessed as induction of motor impairment at 100 umol/kg, po measured after 1 hr by open filed test; assay type: toxicity, organism-based; conditions: in vivo
# Procedure, shortened: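 Male Swiss mice (n=8) given vehicle or compound orally 1 h before open-field test. Crossings of the central four and peripheral 12 squares counted separately.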
# SH-SY5Y [10] = assay: Antioxidant activity in human SH-SY5Y cells assessed as increase in GSH level at 20 uM after 24 hrs by MCB probe based assay relative to control; assay type: functional
# Procedure, shortened: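 SH-SY5Y cells (DMEM, 10% FBS, 37 °C, 5% CO2) seeded at 2 x 10^4 cells/well and grown 24 h. Treated with 20 µM compound for 3-24 h. Then 50 µM monochlorobimane in PBS for 30 min at 37 °C. GSH fluorescence read at ex 360/em 465 nm, as % of control cells. Mean ± SD of three independent experiments.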
# Mus musculus [11] = assay: In vivo inhibition of COX-2 activity in carrageenan-induced Swiss mouse serum at 100 umol/kg, po pretreated for 1 hr followed by carrageenan challenge after 3 hrs by ELISA relative to control; assay type: functional; procedure, shortened: as §3
# [12] = Metal chelating activity assessed as absorption maximum for compound-Fe2+ complex formation at 75 uM after 30 mins by UV-Vis spectrophotometric method (reference value: 237.2 nanometer); assay type: functional; procedure, shortened: as §1
# [13] = Cytotoxicity against human SH-SY5Y cells assessed as reduction in cell viability at 40 uM after 24 hrs by MTT assay relative to control; assay type: cell-based; conditions: read-out: INH
# Procedure, shortened: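 SH-SY5Y cells seeded at 2 x 10^4 cells/well, grown 24 h, then exposed to compound 1.25–40 µM for 24 h at 37 °C. MTT (5 mg/mL in PBS) added for 2 h and formazan dissolved in isopropanol. Read at 570 nm, reference 690 nm. Viability loss reported as percent at the top concentration, 40 µM.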
# SH-SY5Y [14] = assay: Antioxidant activity in human SH-SY5Y cells assessed as reduction in H2O2-induced reactive oxygen species formation at 40 uM measured after 24 hrs by DCFH-DA probe based fluorescence assay relative to control; assay type: functional; design: scale not given: the % may be the effect or the level left
# [15] = Metal chelating activity assessed as absorption maximum for compound-Zn2+ complex formation at 75 uM after 30 mins by UV-Vis spectrophotometric method; assay type: functional; procedure, shortened: as §1
# Mus musculus [16] = assay: Antiinflammatory activity in formalin-induced nociception Swiss mouse model assessed as reduction in time spent licking formalin injected hind paw during inflammatory phase at 100 umol/kg, po pretreated for 1 hr followed by formalin challenge measured after 20 to 30 mins; assay type: functional, organism-based
# Procedure, shortened: (§4)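 Male Swiss mice (22-28 g), n=8 per group, given oral vehicle (saline + DMSO 2%) or 100 µmol/kg 1 h before formalin (5% in 0.9% saline, 20 µl) into the right hind paw sub-plantar region. Morphine 39 µmol/kg i.p. was given 30 min before. Paw-licking time recorded at 0–5 min (neurogenic phase) and 20–30 min (inflammatory phase).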
# [17] = Metal chelating activity assessed as absorption maximum for compound-Cu2+ complex formation at 75 uM after 30 mins by UV-Vis spectrophotometric method (reference value: 237.2 nanometer); assay type: functional; procedure, shortened: as §1
# Mus musculus [18] = assay: Antinociceptive activity in carrageenan-induced Swiss mouse model of mechanical hyperalgesia at 100 umol/kg, po pretreated for 1 hr followed by carrageenan challenge measured at 3 hrs to 7 hrs post dose by Von Frey filament assay; assay type: functional, organism-based; procedure, shortened: as §2
# SH-SY5Y [19] = assay: Antioxidant activity in human SH-SY5Y cells assessed as reduction in H2O2-induced reactive oxygen species formation at 10 uM measured after 24 hrs by DCFH-DA probe based fluorescence assay; assay type: functional, cell-based
# Mus musculus [20] = assay: Antiinflammatory activity in formalin-induced nociception Swiss mouse model assessed as reduction in time spent licking formalin injected hind paw during neurogenic phase at 100 umol/kg, po pretreated for 1 hr followed by formalin challenge measured up to 5 mins; assay type: functional, organism-based; procedure, shortened: as §4
# [21] = target: Acetylcholinesterase (Electrophorus electricus) (UniProt O42275); assay: Inhibition of Electrophorus electricus AChE at 30 uM using acetylthiocholine iodide as substrate pretreated for 10 mins followed by substrate addition measured at 12 secs interval for 5 mins by Ellman's method relative to control
# Acetylcholinesterase (Electrophorus electricus), sequence (O42275 24-633 limits assumed): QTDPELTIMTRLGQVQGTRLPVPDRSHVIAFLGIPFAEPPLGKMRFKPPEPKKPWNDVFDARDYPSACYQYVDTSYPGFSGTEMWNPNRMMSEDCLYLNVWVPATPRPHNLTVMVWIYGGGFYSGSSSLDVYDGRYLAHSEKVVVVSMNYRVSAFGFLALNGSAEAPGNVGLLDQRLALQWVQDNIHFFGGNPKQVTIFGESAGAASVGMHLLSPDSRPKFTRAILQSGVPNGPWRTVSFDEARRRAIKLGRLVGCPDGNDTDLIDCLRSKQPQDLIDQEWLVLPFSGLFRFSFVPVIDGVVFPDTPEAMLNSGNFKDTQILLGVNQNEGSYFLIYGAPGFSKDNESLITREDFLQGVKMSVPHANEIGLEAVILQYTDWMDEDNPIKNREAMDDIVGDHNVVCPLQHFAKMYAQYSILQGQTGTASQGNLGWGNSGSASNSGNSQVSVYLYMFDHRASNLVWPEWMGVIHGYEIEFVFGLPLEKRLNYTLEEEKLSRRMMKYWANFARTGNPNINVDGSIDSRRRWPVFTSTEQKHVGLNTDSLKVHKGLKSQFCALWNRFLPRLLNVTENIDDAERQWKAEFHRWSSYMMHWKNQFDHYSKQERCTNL
# Procedure, shortened: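 Enzyme (0.5 U/mL) with DTNB (10 mM) in 0.1 M sodium phosphate pH 7.4; compound at 30 μM preincubated 10 min, then acetylthiocholine or butyrylthiocholine iodide added ([…]); A412 read every 12 s for 5 min. Velocity as percent of vehicle control; means and pooled SD from 2-4 experiments in triplicate. DMSO ≤0.2% final.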
# [22] = target: Cholinesterase (Equus caballus) (UniProt P81908); assay: Inhibition of equine serum BuChE at 30 uM using butyrylthiocholine iodide as substrate pretreated for 10 mins followed by substrate addition measured at 12 secs interval for 5 mins by Ellman's method relative to control
# Cholinesterase (Equus caballus), sequence (P81908 whole entry): as the sequence (P81908 whole entry) above
# [23] = Homo sapiens, SH-SY5Y, 24 h, read-out: IC50
smiles,measurement,setting,value
Cc1c(C)c2c(c(C)c1O)CCC(C)(C(=O)O)O2 (configuration not stated) [TROLOX],EC50,[1],4.86 µM
COc1ccc(/C=C/C(=O)OCC2CCN(Cc3ccc4c(c3)OCO4)CC2)cc1O,IC50,Acetylcholinesterase,> 30 µM
same,IC50,SH-SY5Y [2]; sh-sy5y,Not Active
same,EC50,[1],> 100 µM
COc1ccc(/C=C/C(=O)OCC2CCN(Cc3ccc(Br)cc3)CC2)cc1O,IC50,Acetylcholinesterase,> 30 µM
same,EC50,[1],> 100 µM
COc1ccc(/C=C/C(=O)OCC2CCN(Cc3ccc(Cl)cc3)CC2)cc1O,IC50,Acetylcholinesterase,> 30 µM
same,EC50,[1],12.5 µM
COc1cc(/C=C/C(=O)OCC2CCN(Cc3ccc(Cl)cc3)CC2)ccc1O,IC50,Acetylcholinesterase,> 30 µM
same,EC50,[1],20.5 µM
COc1cc(/C=C/C(=O)O)ccc1O [FERULATE],IC50,SH-SY5Y [2]; [23],11.8 µM
same,EC50,[1],35.5 µM
COc1cc(/C=C/C(=O)CC(=O)/C=C/c2ccc(O)c(OC)c2)ccc1O [CURCUMIN],IC50,Cholinesterase,> 300 µM
COc1cc(/C=C/C(=O)OCC2CCN(Cc3ccc(N4CCOCC4)cc3)CC2)ccc1O,IC50,Acetylcholinesterase,> 30 µM
same,EC50,[1],73.8 µM
COc1ccc(CN2CCC(COC(=O)/C=C/c3ccc(O)c(OC)c3)CC2)cc1,IC50,Acetylcholinesterase,> 30 µM
same,EC50,[1],78.1 µM
COc1ccc(/C=C/C(=O)O)cc1O [ISOFERULIC ACID],EC50,[1],> 100 µM
COc1ccc(CN2CCC(COC(=O)/C=C/c3ccc(OC)c(O)c3)CC2)cc1,IC50,Acetylcholinesterase,> 30 µM
same,EC50,[1],> 100 µM
COc1cc(/C=C/C(=O)OCC2CCN(Cc3ccc(Br)cc3)CC2)ccc1O,Activity,SH-SY5Y [3],Toxic
same,Activity,Mus musculus [4],Active
same,inhibition,Mus musculus [5],Active
same,Activity,[6],inactive
same,Activity,Mus musculus [7],Active
same,inhibition in vivo at 100 µmol/kg,Mus musculus [8],30%
same,IC50,Acetylcholinesterase,> 30 µM
same,Activity,Mus musculus [9],Non-Toxic
same,Activity,SH-SY5Y [10],inactive
same,inhibition in vivo at 100 µmol/kg,Mus musculus [11],60%
same,Activity,[12],Active
same,"cytotoxicity at 24 h, 40 µM",[13],28%
same,Activity,SH-SY5Y [14],<50%
same,Activity,[15],inactive
same,Activity,Mus musculus [16],Active
same,Activity,[17],Active
same,Activity,Mus musculus [18],Active
same,Activity,SH-SY5Y [19],Active
same,EC50,[1],45.4 µM
COc1cc2c(cc1OC)C(=O)C(CC1CCN(Cc3ccccc3)CC1)C2 (configuration not stated) [DONEPEZIL],IC50,SH-SY5Y [2]; sh-sy5y,Not Active
same,Activity,SH-SY5Y [14],<50%
COc1cc(/C=C/C(=O)OCC2CCN(Cc3ccc4c(c3)OCO4)CC2)ccc1O,IC50,Acetylcholinesterase,> 30 µM
same,EC50,[1],> 100 µM
COc1ccc(/C=C/C(=O)OCC2CCN(Cc3ccc(N4CCOCC4)cc3)CC2)cc1O,IC50,Acetylcholinesterase,> 30 µM
same,EC50,[1],> 100 µM
COc1ccc2c(c1)c(CC(=O)O)c(C)n2C(=O)c1ccc(Cl)cc1 [INDOMETHACIN],Activity,Mus musculus [4],Active
same,Activity,Mus musculus [7],Active
same,inhibition in vivo at 100 µmol/kg,Mus musculus [8],50%
same,inhibition in vivo at 100 µmol/kg,Mus musculus [11],42%
same,Activity,Mus musculus [20],Active
same,Activity,Mus musculus [16],Active
COc1cc(/C=C/C(=O)OCC2CCN(Cc3ccc([N+](=O)[O-])cc3)CC2)ccc1O,Activity,[6],inactive
same,inhibition,[21],50%
same,inhibition,[22],4.3%
same,IC50,Acetylcholinesterase,16.7 µM
same,fold change (FC),SH-SY5Y [10],1.2
same,Activity,SH-SY5Y [2],Dose-dependent effect
same,IC50,SH-SY5Y [2]; [23],25.9 µM
same,Activity,[12],Active
same,"cytotoxicity at 24 h, 40 µM",[13],9%
same,Activity,[15],inactive
same,Activity,[17],Active
same,EC50,[1],46.7 µM
COc1ccc(/C=C/C(=O)OCC2CCN(Cc3ccc([N+](=O)[O-])cc3)CC2)cc1O,IC50,Acetylcholinesterase,> 30 µM
same,EC50,[1],> 100 µM
COc1ccc(/C=C/C(=O)OCC2CCN(Cc3ccccc3)CC2)cc1O,IC50,Acetylcholinesterase,> 30 µM
same,EC50,[1],> 100 µM
